Results published in ChEMBL document CHEMBL1158358, “Synthesis, antimicrobial and cytotoxic activities of some 5-arylidene-4-thioxo-thiazolidine-2-ones” (Eur J Med Chem, 2009).
Values after ≈ are worked out from the molar mass of the structure shown.

Assays:
[1] = tested on: Candida albicans; test: Antimicrobial activity against Candida albicans UFPEDA 1007 at 25 ug/disk after 48 hrs by disk diffusion method; format: functional; conditions: UFPEDA 1007, 48 h, read-out: IZ
Procedure, shortened: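 Preliminary screen: 6 mm paper disks bearing the agent placed on agar plates inoculated with a standardized microbial suspension. Negative control was DMSO-only disks. Inhibition zones are means of n = 3; no zone or a mean zone below 7 mm was scored as no sensitivity.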

[2] = tested on: Candida albicans; test: Antimicrobial activity against Candida albicans UFPEDA 1007 after 48 hrs by twofold serial dilution technique; format: functional; conditions: UFPEDA 1007, 48 h
Procedure, shortened: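 MIC was determined by twofold serial dilution. Bacteria were tested in plates at 10⁵ CFU/plate and read after 20 h. C. albicans was tested in tubes at 10³ CFU/tube and read after 48 h. All incubations were at 35 °C. Medium plus DMSO served as the negative control.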

[3] = tested on: HEp-2; test: Cytotoxicity against human Hep2 cells after 72 hrs by MTT assay; format: functional, cell-based; conditions: HEp-2, 72 h
Procedure, shortened: (§1)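 MTT antiproliferative assay. Cells were diluted to 10⁵ cells/mL in 96-well plates and preincubated for 24 h at 37 °C in humid 5% CO₂. Compounds or vincristine (reference) were then added. Formazan was dissolved and OD read at 540 nm, compared with medium-only control cells. Run in triplicate.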

[4] = tested on: NCI-H292; test: Cytotoxicity against human NCI-H292 cells after 72 hrs by MTT assay; format: functional, cell-based; conditions: NCI-H292, 72 h; procedure, shortened: as §1

| SMILES | zone of inhibition at 25 µg/disc [1] [mm] | MIC [2] [µg/mL] | IC50 [3] [µg/mL] | IC50 [4] [µg/mL] |
| --- | --- | --- | --- | --- |
| CC(=O)N1CCN(c2ccc(OCC3COC(Cn4ccnc4)(c4ccc(Cl)cc4Cl)O3)cc2)CC1 (centres undefined) [KETOCONAZOLE] | 28 | ≤ 1 | – | – |
| CC[C@]1(O)C[C@H]2CN(CCc3c([nH]c4ccccc34)[C@@](C(=O)OC)(c3cc4c(cc3OC)N(C=O)[C@H]3[C@@](O)(C(=O)OC)[C@H](OC(C)=O)[C@]5(CC)C=CCN6CC[C@]43[C@@H]65)C2)C1 [VINCRISTINE] | – | – | 0.003 (≈ 0.00364 µM) | 0.04 (≈ 0.0485 µM) |
